Assay outcomes deposited in PubChem by several laboratories.
Rows were chosen to be rich in hits. Some 4.7% of all compounds tested hit in one or more screens of this group.
MrgX1 allo act: allosterically activates human MrgX1 receptor signaling | MrgX1-HEK293, Fluo-4 calcium flux, FDSS; active compounds read high | Q96LB2 | B-score at 10 µM | AID 588675 | 310,000 tested, 0.63% active;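 active = plate-corrected calcium response at least 3 library SD above typical, normal starting fluorescence, not activating the receptor alone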;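 note: compound read alongside a low EC10 to EC30 dose of BAM8-22 agonist; peak minus trough fluorescence over baseline measured at the second addition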
KCC2 mod: modulates chloride dependent transport by human KCC2. Q9H2X9. KCC2 cells, thallium flux FluoZin-2 fluorescence. B-score of Tl+ flux slope (higher = more flux/activation; lower = inhibition) at 10 µM. 190,000 tested, 2.2% active. AID 1456;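 active = thallium flux slope and its plate-corrected score both differing from the plate sample mean at a set confidence after two filtering rounds, in either direction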;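 note: slope of fluorescence scaled to starting intensity during 10 to 20 s after thallium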
Target sequence (Q9H2X9 whole entry, looked up): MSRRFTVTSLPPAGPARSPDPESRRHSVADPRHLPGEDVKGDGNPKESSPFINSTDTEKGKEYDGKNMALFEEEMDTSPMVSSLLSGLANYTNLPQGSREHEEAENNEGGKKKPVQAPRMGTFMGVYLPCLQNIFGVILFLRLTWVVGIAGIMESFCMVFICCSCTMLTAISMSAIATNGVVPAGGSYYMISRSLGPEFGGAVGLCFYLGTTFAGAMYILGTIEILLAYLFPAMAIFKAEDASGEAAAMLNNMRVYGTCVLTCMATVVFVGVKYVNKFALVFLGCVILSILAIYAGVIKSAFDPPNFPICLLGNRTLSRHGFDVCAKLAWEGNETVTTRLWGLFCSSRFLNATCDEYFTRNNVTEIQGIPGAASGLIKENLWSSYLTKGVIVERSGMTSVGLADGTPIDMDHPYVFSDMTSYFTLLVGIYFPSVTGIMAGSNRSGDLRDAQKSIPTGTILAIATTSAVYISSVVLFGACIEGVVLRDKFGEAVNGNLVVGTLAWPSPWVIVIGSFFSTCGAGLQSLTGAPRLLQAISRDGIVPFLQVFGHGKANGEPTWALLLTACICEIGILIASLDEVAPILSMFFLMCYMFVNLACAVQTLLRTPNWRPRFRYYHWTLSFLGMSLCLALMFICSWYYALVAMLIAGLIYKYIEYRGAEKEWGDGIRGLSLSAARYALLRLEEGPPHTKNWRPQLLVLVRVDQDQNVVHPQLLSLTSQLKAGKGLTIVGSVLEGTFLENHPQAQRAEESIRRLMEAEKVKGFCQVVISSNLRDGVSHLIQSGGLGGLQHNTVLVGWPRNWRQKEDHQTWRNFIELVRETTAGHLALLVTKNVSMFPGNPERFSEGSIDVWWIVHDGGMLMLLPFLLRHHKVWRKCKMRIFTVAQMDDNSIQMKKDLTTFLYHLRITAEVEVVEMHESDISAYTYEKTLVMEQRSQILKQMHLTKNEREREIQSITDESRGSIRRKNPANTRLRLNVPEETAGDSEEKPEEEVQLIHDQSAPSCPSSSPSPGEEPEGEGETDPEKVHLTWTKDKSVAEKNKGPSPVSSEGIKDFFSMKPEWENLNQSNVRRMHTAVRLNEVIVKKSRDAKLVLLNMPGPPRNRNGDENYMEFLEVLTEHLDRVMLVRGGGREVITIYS
RGS4 act: RGS4 potentiation or activation | 310,000 tested, 0.92% active | AID 463111 | B-score at 10 µM | HEK293 M3R/inducible RGS4, carbachol calcium flux Fluo4; active compounds read low;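 active = B-score of the integrated calcium signal more than 4 SD below the library mean, with starting fluorescence not abnormally high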;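 note: negative B-score means reduced calcium response which marks RGS4 activation or potentiation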
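Assay system: Inducible-RGS4 HEK293 cells carrying M3 receptor | Schedule: Compound preincubation 20 min at room temperature before agonist | Signal: Kinetic calcium fluorescence imaging with Fluo4-AM dye, 2 µM | Read-out basis: B score from integrated fluorescence ratio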
MrgX1 antag: human MrgX1 receptor antagonism, primary screen; B-score at 10 µM; Q96LB2; MRGX1-HEK293 calcium flux, Fluo-4, BAM8-22 antagonism; active compounds read low; 310,000 tested, 1.3% active; AID 588676;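 active = calcium-response B-score plate-corrected more than 3 library SD below zero, starting fluorescence within 5 deviations, no agonist response on first addition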;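 note: peak minus trough fluorescence over baseline after final BAM8-22 challenge near maximal dose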
MrgX1 agonist: human MrgX1 receptor agonism, primary screen; Q96LB2; MrgX1-HEK293 cells, Fluo-4 calcium fluorescence, agonist mode; active compounds read high; B-score at 10 µM; 310,000 tested, 0.44% active;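 active = calcium response B-score plate-corrected fluorescence ratio at least 3 library SD, with starting fluorescence B-score inside 5 SD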
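System – MrgX1-expressing HEK293 cells · Incubation – cells plated overnight, dye loaded 0.5 h 37 °C, 0.5 h room temperature · Technique – kinetic Fluo-4 NW fluorescence of intracellular calcium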
RGS4 inh: human RGS4 inhibition | P49798 | HEK293 M3R/RGS4 inducible, Fluo-4 calcium flux; active compounds read high; triggered by carbachol at its EC20 | B-score at 10 µM | 310,000 tested, 0.45% active;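 active = B-score, a plate-corrected calcium signal, over three deviations above library mean, with baseline fluorescence within five deviations of library mean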;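 note: RGS4 expression induced by doxycycline in cells with stable M3 receptor; B-score is computed from the integrated fluorescence ratio over baseline after carbachol; higher B-score means a larger calcium signal and so more RGS4 inhibition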
MrgX1 antag conf: reconfirmed antagonist of human MrgX1 receptor signaling | shares compounds with MrgX1 antag | MrgX1-HEK293, BAM8-22 calcium flux, Fluo-4; active compounds read low | remaining BAM8-22 calcium response % of control (active compounds read low), % at 10 µM | 2,300 tested, 19% active;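 active = remaining agonist calcium response no higher than 100% minus 3 SD of agonist-only control wells, with starting fluorescence near control levels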;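 note: agonist BAM8-22 given at a near maximal EC90 to ECmax level; peak minus minimum fluorescence divided by baseline after agonist addition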
HEK293 Ca flux: counter-screen for MrgX1 antagonists: effect in parental HEK293 cells; AID 624111; fluorescence ratio F(max-min)/F0 at 10 µM; Fluo-4 calcium fluorescence, FDSS; shares compounds with MrgX1 antag; 4,000 tested, 2% active;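 active = duplicate-averaged calcium fluorescence ratio at least three times the standard deviation of buffer wells, a nonspecific response in parental cells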
HEK293 Ca counter: activity in parental HEK293 cells without MrgX1; parental HEK293 calcium flux, Fluo-4 fluorescence ratio; active compounds read high; shares compounds with MrgX1 antag; 4,000 tested, 0.4% active; AID 624114; fluorescence ratio F(max-min)/F0 at 10 µM;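 active = calcium fluorescence ratio, averaged over duplicates, at least 3 SD of the buffer-well ratio, meaning a nonspecific response in receptor-free cells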;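 note: untransfected parental HEK293 lacking MrgX1 used as counterscreen for MrgX1 allosteric activators; fluorescence change taken during the second addition on a kinetic imager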
HEK293 Ca cntr2: activity in parental HEK293 cells lacking MrgX1 receptor; 4,000 tested, 8.7% active; fluorescence ratio F(max-min)/F0 at 10 µM; AID 624115; shares compounds with MrgX1 antag; Fluo-4 calcium fluorescence (FDSS); active compounds read high;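 active = calcium fluorescence ratio at least three times the spread of buffer wells, meaning a non-specific response in parental cells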
An asterisk follows results filed as active.

`C=CC(=O)Nc1sc2c(c1C(N)=O)CCCC2` gave MrgX1 allo act inactive, RGS4 act inactive, MrgX1 antag inactive, MrgX1 agonist inactive and RGS4 inh inactive.
Screening CC1CCCCN1C(=O)C1CCN(c2nc(-c3ccccc3)nc3c2CCC3)CC1 (centres undefined) returned MrgX1 allo act inactive, RGS4 act inactive, MrgX1 antag inactive, MrgX1 agonist inactive and RGS4 inh inactive.
Screening Cc1nn(CCO)c2nc(-c3cccs3)cc(C(F)(F)F)c12 returned MrgX1 allo act inactive, RGS4 act inactive, MrgX1 antag -9.5*, MrgX1 agonist inactive, RGS4 inh inactive, MrgX1 antag conf inactive, HEK293 Ca flux inactive, HEK293 Ca counter inactive and HEK293 Ca cntr2 inactive.
Screening COc1cc(-c2nc(C(=O)NCC3CCCO3)cc3c2[nH]c2ccccc23)cc(OC)c1OC (centres undefined) returned MrgX1 allo act inactive, RGS4 act inactive, MrgX1 antag inactive, MrgX1 agonist inactive and RGS4 inh inactive.
Cc1cc(C)c(C)c(S(=O)(=O)NCCCN2CCCC2=O)c1C was read as MrgX1 allo act inactive, RGS4 act inactive, MrgX1 antag -5.4*, MrgX1 agonist inactive, RGS4 inh inactive, MrgX1 antag conf inactive, HEK293 Ca flux inactive, HEK293 Ca counter inactive and HEK293 Ca cntr2 inactive.
Screening Cc1ccc(S(=O)(=O)N2CCCCC2)cc1NC(=O)CNc1ccc(C(F)(F)F)cc1 returned MrgX1 allo act inactive, RGS4 act inactive, MrgX1 antag inactive, MrgX1 agonist inactive and RGS4 inh inactive.
Screening C=C(C)CSc1nc(C)c(Cc2ccccc2)c(=O)[nH]1 returned MrgX1 allo act inactive, RGS4 act inactive, MrgX1 antag -6.7*, MrgX1 agonist inactive, RGS4 inh inactive, MrgX1 antag conf 85%*, HEK293 Ca flux inactive, HEK293 Ca counter inactive and HEK293 Ca cntr2 inactive.
Screening O=C(O)c1c[nH]c2c(C(F)(F)F)cccc2c1=O returned MrgX1 allo act inactive, RGS4 act inactive, MrgX1 antag -7.4*, MrgX1 agonist inactive, RGS4 inh inactive, MrgX1 antag conf inactive, HEK293 Ca flux inactive, HEK293 Ca counter inactive and HEK293 Ca cntr2 inactive.
For Cc1nnc(NC(=O)c2ccc(S(=O)(=O)N3CC(C)OC(C)C3)cc2)o1 (centres undefined) the results were MrgX1 allo act inactive, RGS4 act inactive, MrgX1 antag inactive, MrgX1 agonist inactive and RGS4 inh inactive.
COc1cc(C#N)ccc1OCC(=O)Nc1cccc(S(=O)(=O)N2CCCC2)c1 was read as MrgX1 allo act inactive, KCC2 mod 0.02, RGS4 act inactive, MrgX1 antag inactive, MrgX1 agonist inactive and RGS4 inh inactive.
CC12C(=O)N(c3ccccn3)C(=O)C1C1C=CC2C1 (centres undefined) was read as MrgX1 allo act inactive, KCC2 mod 0.58, RGS4 act inactive, MrgX1 antag -5*, MrgX1 agonist inactive, RGS4 inh inactive, MrgX1 antag conf inactive, HEK293 Ca flux inactive, HEK293 Ca counter inactive and HEK293 Ca cntr2 inactive.
For COc1ccc(OC)c(CNS(=O)(=O)c2cn(C)cn2)c1 the results were MrgX1 allo act inactive, RGS4 act inactive, MrgX1 antag -4.5*, MrgX1 agonist inactive, RGS4 inh inactive, MrgX1 antag conf inactive, HEK293 Ca flux inactive, HEK293 Ca counter inactive and HEK293 Ca cntr2 inactive.
Cc1nn(-c2ccccc2)c(C)c1/C=N/NC(=O)c1cc(-c2cccs2)[nH]n1 was read as MrgX1 allo act inactive, KCC2 mod -1.7, RGS4 act inactive, MrgX1 antag inactive, MrgX1 agonist inactive and RGS4 inh inactive.
For C=CCc1c(C)nc2c(C(=O)O)cnn2c1C the results were MrgX1 allo act inactive, KCC2 mod 0.094, RGS4 act inactive, MrgX1 antag -4.6*, MrgX1 agonist inactive, RGS4 inh inactive, MrgX1 antag conf inactive, HEK293 Ca flux inactive, HEK293 Ca counter inactive and HEK293 Ca cntr2 inactive.
For COC(=O)c1cccc(Nc2ncnc3sccc23)c1 the results were MrgX1 allo act inactive, KCC2 mod -0.39, RGS4 act inactive, MrgX1 antag -4.5*, MrgX1 agonist inactive, RGS4 inh inactive, MrgX1 antag conf inactive, HEK293 Ca flux inactive, HEK293 Ca counter inactive and HEK293 Ca cntr2 inactive.
Screening CC(=O)Nc1n[nH]c(-c2ccc(C)cc2)c1C returned MrgX1 allo act inactive, KCC2 mod 0.5, RGS4 act inactive, MrgX1 antag -5.4*, MrgX1 agonist inactive, RGS4 inh inactive, MrgX1 antag conf inactive, HEK293 Ca flux inactive, HEK293 Ca counter inactive and HEK293 Ca cntr2 inactive.
`COc1cccc(NC(=O)C(=O)NCCCN2CCCC2=O)c1` gave MrgX1 allo act inactive, RGS4 act inactive, MrgX1 antag inactive, MrgX1 agonist inactive and RGS4 inh inactive.
Screening O=C1CC2(CCN(C(=O)c3cccc(F)c3)CC2)Oc2ccccc21 returned MrgX1 allo act inactive, RGS4 act inactive, MrgX1 antag inactive, MrgX1 agonist inactive and RGS4 inh inactive.
`O=S(=O)(Nc1ccc2cn[nH]c2c1)c1ccc(Cl)cc1` gave MrgX1 allo act inactive, RGS4 act inactive, MrgX1 antag inactive, MrgX1 agonist inactive and RGS4 inh inactive.
For COCCNC(=O)C(=O)NCC1OCCN1C(=O)c1ccc(Cl)cc1 (centres undefined) the results were MrgX1 allo act inactive, KCC2 mod -0.39, RGS4 act inactive, MrgX1 antag -5.6*, MrgX1 agonist inactive, RGS4 inh inactive, MrgX1 antag conf inactive, HEK293 Ca flux inactive, HEK293 Ca counter inactive and HEK293 Ca cntr2 inactive.
`COc1cccc(N2C(=O)Nc3ccc(Br)cc3C2(O)C(=O)NCCCN(C)C)c1` (centres undefined) gave MrgX1 allo act inactive, RGS4 act inactive, MrgX1 antag inactive, MrgX1 agonist inactive and RGS4 inh inactive.
